{"data": "Experimental data collected from several papers", "cell line": "ACHN", "read-out": "cell growth or viability", "note": "Compare with care: the assays were run in different laboratories."}
{"SMILES": "COc1ccc(C(=O)/C=C/c2ccccc2Br)cc1S(N)(=O)=O", "technique": "SRB", "time": "48 h", "quantity": "GI50", "result": "1800 nM"}
{"SMILES": "COc1ccc(-c2ccc(-c3ccc(C(=N)N)nc3)s2)cc1Cl", "quantity": "GI50", "result": "1770 nM"}
{"SMILES": "COc1cccc(Oc2ccccc2NC(=O)CNC(=O)c2cccc3ccccc23)c1", "technique": "SRB", "time": "48 h", "quantity": "GI50", "result": "398 nM"}
{"SMILES": "COc1ccc(C(=O)/C=C/c2cc3c(cc2Br)OCO3)cc1S(N)(=O)=O", "technique": "SRB", "tested at": "10 µM", "quantity": "inhibition", "result": "123%"}
{"SMILES": "S=C([S][Au-][P+](CCCCCC[P+]([Au-][S]C(=S)n1cccn1)(c1ccccc1)c1ccccc1)(c1ccccc1)c1ccccc1)n1cccn1", "quantity": "GI50", "result": "1450 nM"}
{"SMILES": "COc1cc(-c2ccc(-c3ccc(C(=N)N)nc3)s2)cc(OC)c1OC", "quantity": "GI50", "result": "1730 nM"}
{"SMILES": "Cc1cc(C)n(C(=S)[S][Au][PH](CCCCCC[PH]([Au][S]C(=S)n2nc(C)cc2C)(c2ccccc2)c2ccccc2)(c2ccccc2)c2ccccc2)n1", "quantity": "GI50", "result": "752 nM"}
{"SMILES": "CC1=CC(=O)C(C(C)C)=CC1=O", "technique": "CCK-8", "time": "48 h", "quantity": "IC50", "result": "53000 nM"}
